Data taken from ChEMBL document CHEMBL5316316, “Designing Synthetic, Sulfated Glycosaminoglycan Mimetics That Are Orally Bioavailable and Exhibiting In Vivo Anticancer Activity” (J Med Chem, 2023).
The source made the active and inactive calls. No cut-off for these calls is given here.

Key:
HT-29 [1] = assay: Cytotoxicity against human HT-29 cells assessed as reduction in cell viability at 100 uM incubated for 60 to 72 hrs by MTT assay; format: toxicity, cell-based; details: ht-29, 100 µM, time 60-72 hrs
Outline: (§1)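 HT-29 monolayer cells were seeded at about 2.5 × 10^3 per well in DMEM:F12 with 10% FBS and incubated overnight at 37 °C, 5% CO2. Compound was added for 60–72 h. MTT (5 mg/mL in PBS) was added for 2–3 h, crystals were dissolved in DMSO and absorbance read at 590 nm. Results are percent of vehicle control, at least three replicates.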

Plasma [2] = assay: Anticoagulant activity in human plasma assessed as prolongation of activated partial thromboplastin time by measuring concentration required to double APTT incubated for 4 mins by coagulometer analysis; format: functional, cell-free
Outline: (§2)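 Pooled normal citrated human plasma (90 μL) mixed with 10 μL compound and 100 μL prewarmed ellagic acid APTT reagent, incubated 4 min at 37 °C, then recalcified with 100 μL prewarmed 25 mM CaCl2. Clot time read on a fibrometer (one-stage recalcification). Water blank gave the baseline. Concentration doubling APTT came from a quadratic trend-line fit.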

Plasma [3] = assay: Anticoagulant activity in pooled human plasma assessed as prolongation of activated partial thromboplastin time incubated for 4 mins by coagulometer analysis; format: functional, cell-free; outline: as §2
[4] = Cytotoxicity against human HT-29 cells assessed as inhibition of spheroid growth; details: HT-29 cell spheroids
Mus musculus = assay: Antithrombotic activity in ICR mouse model of tail-bleeding assessed as increase in blood loss at 100 mg/kg, iv
HT-29 [5] = assay: Cytotoxicity against human HT-29 cells assessed as reduction in cell viability incubated for 60 to 72 hrs by MTT assay; format: toxicity, cell-based; details: time 60-72 hrs; outline: as §1
HT-29 [6] = assay: Antitumor activity against human HT-29 cells xenografted in NCR nude mouse assessed as decrease in BMI-1 expression at 100 mg/kg, ip administered 3 times a week for 4.6 weeks by Western blot analysis; format: functional, organism-based
Outline: (§3)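 Mice were randomized to 100 mg/kg IP three times/week for 4.6 weeks (14 doses). Tumors (n = 2/group) were dissociated and analysed by Western blot for LGR5, DCAMLK1 and BMI-1, and by flow cytometry for CD133+/CXCR4+ cells.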

HT-29 [7] = assay: Antitumor activity against human HT-29 cells xenografted in NCR nude mouse assessed as decrease in LGR5 expression at 100 mg/kg, ip administered 3 times a week for 4.6 weeks by Western blot analysis; format: functional, organism-based; outline: as §3
HT-29 [8] = assay: Cytotoxicity against human HT-29 cells assessed as reduction in cell viability at 400 uM incubated for 60 to 72 hrs by MTT assay; format: toxicity, cell-based; details: ht-29, 400 µM, time 60-72 hrs; outline: as §1
HT-29 [9] = assay: Antitumor activity against human HT-29 cells xenografted in NCR nude mouse assessed as decrease in DCAMKL1 expression at 100 mg/kg, ip administered 3 times a week for 4.6 weeks by Western blot analysis; format: functional, organism-based; outline: as §3

| SMILES | Activity (HT-29 [1]) | Activity (Plasma [2]) | Activity (Plasma [3]) | IC50 [4] | Activity (Mus musculus) | Activity (HT-29 [5]) | Activity (HT-29 [6]) | Activity (HT-29 [7]) | Activity (HT-29 [8]) | Activity (HT-29 [9]) |
| --- | --- | --- | --- | --- | --- | --- | --- | --- | --- | --- |
| CC(C)CCC[C@@H](C)[C@H]1CC[C@H]2[C@@H]3CC=C4C[C@@H](OCCCCCCCCOc5cc(-c6oc7cc(OS(=O)(=O)[O-])cc(OCCCOc8cc(OS(=O)(=O)[O-])cc9oc(-c%10ccc(OS(=O)(=O)[O-])c(OS(=O)(=O)[O-])c%10)c(OS(=O)(=O)[O-])c(=O)c89)c7c(=O)c6OS(=O)(=O)[O-])ccc5OS(=O)(=O)[O-])CC[C@]4(C)[C@H]3CC[C@]12C.[Na+].[Na+].[Na+].[Na+].[Na+].[Na+].[Na+] | Toxic | Active | Dose-Dependent Effect | 0.8 µM | Active |  |  |  |  |  |
| O=c1c(OS(=O)(=O)[O-])c(-c2ccc(OS(=O)(=O)[O-])c(OS(=O)(=O)[O-])c2)oc2cc(OS(=O)(=O)[O-])cc(OCC3CCC(COc4cc(OS(=O)(=O)[O-])cc5oc(-c6ccc(OS(=O)(=O)[O-])c(OS(=O)(=O)[O-])c6)c(OS(=O)(=O)[O-])c(=O)c45)CC3)c12.[Na+].[Na+].[Na+].[Na+].[Na+].[Na+].[Na+].[Na+] (stereo unspecified) |  |  |  | 4 µM |  | Non-Toxic |  |  |  |  |
| CC(C)CCC[C@@H](C)[C@H]1CC[C@H]2[C@@H]3CC=C4C[C@@H](OCCCCCOc5cc(-c6oc7cc(OS(=O)(=O)[O-])cc(OCCCOc8cc(OS(=O)(=O)[O-])cc9oc(-c%10ccc(OS(=O)(=O)[O-])c(OS(=O)(=O)[O-])c%10)c(OS(=O)(=O)[O-])c(=O)c89)c7c(=O)c6OS(=O)(=O)[O-])ccc5OS(=O)(=O)[O-])CC[C@]4(C)[C@H]3CC[C@]12C.[Na+].[Na+].[Na+].[Na+].[Na+].[Na+].[Na+] |  | Active | Dose-Dependent Effect | 11.5 µM |  |  | Active | Active | Toxic | Active |
| O=c1c(OS(=O)(=O)[O-])c(-c2ccc(OS(=O)(=O)[O-])cc2OS(=O)(=O)[O-])oc2cc(OS(=O)(=O)[O-])cc(OCC3CCC(COc4cc(OS(=O)(=O)[O-])cc5oc(-c6ccc(OS(=O)(=O)[O-])cc6OS(=O)(=O)[O-])c(OS(=O)(=O)[O-])c(=O)c45)CC3)c12.[Na+].[Na+].[Na+].[Na+].[Na+].[Na+].[Na+].[Na+] (stereo unspecified) |  |  |  | 17.9 µM |  | Non-Toxic |  |  |  |  |
